Source: ChEMBL document CHEMBL1671657, “MurF inhibitors with antibacterial activity: effect on muropeptide levels” (Antimicrob Agents Chemother, 2009)
Converted amounts (≈) assume the structure as drawn. The source made the active and inactive calls. No cut-off for these calls is given here.

Tests used:
[1] = tested on: Escherichia coli; test: Inhibition of LPS-deficient Escherichia coli OC2530 MurF assessed as UDP-MurNAc-tripeptide substrate level at 4 times MIC by HPLC (reference value: 1 mAU)
[2] = tested on: Escherichia coli; test: Inhibition of LPS-deficient Escherichia coli OC2530 MurF harboring pASK plasmid assessed as UDP-MurNAc-pentapeptide product level at 2 times MIC by HPLC (Rvb =880 +/- 17 mAU)
Procedure, shortened: (§1)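 Compound added at 2× MIC from 500× stock (DMSO control). After 30 min, muropeptides extracted and quantified by HPLC peak area (mAU); representative of two independent experiments.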

[3] = tested on: Enterococcus faecalis; test: Antimicrobial activity against Enterococcus faecalis ATCC 29212 by broth microdilution method in presence of polymyxin B nonapeptide; type: functional
Procedure, shortened: (§2)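 MICs by CLSI broth microdilution. Where polymyxin B nonapeptide was included, it was present at 2 μg/ml alongside the test compound.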

[4] = tested on: Escherichia coli; test: Inhibition of LPS-deficient Escherichia coli OC2530 MurF assessed as UDP-MurNAc-tripeptide substrate level at MIC by HPLC (reference value: 1 fold of control)
[5] = tested on: Escherichia coli; test: Antimicrobial activity against Escherichia coli OC2605 by broth microdilution method in presence of polymyxin B nonapeptide; type: functional; procedure, shortened: as §2
[6] = tested on: Escherichia coli; test: Antimicrobial activity against LPS-deffective Escherichia coli OC2530 harboring pASK plasmid by broth microdilution method in presence of chloramphenicol; type: functional
Procedure, shortened: (§3)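 CLSI broth microdilution MIC for OC2530 carrying plasmid (empty pASK or pMurF). Medium contained chloramphenicol 3 μg/ml to keep the plasmid and AHT 100 ng/ml to induce MurF expression.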

[7] = tested on: Escherichia coli; test: Antimicrobial activity against LPS-deffective Escherichia coli OC2530 at 0.5 times MIC after 30 mins relative to control; type: functional, organism-based
[8] = tested on: Escherichia coli; test: Antimicrobial activity against Escherichia coli OC9040 by broth microdilution method; type: functional; procedure, shortened: as §2
[9] = tested on: Escherichia coli; test: Inhibition of LPS-deficient Escherichia coli OC2530 MurF assessed as UDP-MurNAc-pentapeptide product level at MIC by HPLC (reference value: 1 fold of control)
[10] = tested on: Escherichia coli; test: Antimicrobial activity against Escherichia coli OC9040 by broth microdilution method in presence of polymyxin B nonapeptide; type: functional; procedure, shortened: as §2
[11] = tested on: Escherichia coli; test: Antimicrobial activity against LPS-deffective Escherichia coli OC2530 assessed as log reduction in bacterial count at 2 times MIC after 30 mins relative to control; type: functional
[12] = tested on: Escherichia coli; test: Inhibition of LPS-deficient Escherichia coli OC2530 MurF assessed as UDP-MurNAc-tripeptide substrate level at 0.5 times MIC by HPLC (reference value: 1 mAU)
[13] = tested on: Escherichia coli; test: Antimicrobial activity against LPS-deffective Escherichia coli OC2530 at 0.5 times MIC by light microscopy relative to control; type: functional, organism-based
Procedure, shortened: (§4)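 Cells were fixed on a glass slide under a coverslip and viewed by light microscopy at ×100/×1.25 oil immersion. Representative images were taken.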

[14] = tested on: Escherichia coli; test: Antimicrobial activity against LPS-deffective Escherichia coli OC2530 by broth microdilution method; type: functional; procedure, shortened: as §2
[15] = tested on: Staphylococcus aureus; test: Antimicrobial activity against Staphylococcus aureus OC4172 by broth microdilution method in presence of polymyxin B nonapeptide; type: functional; procedure, shortened: as §2
[16] = tested on: Escherichia coli; test: Antimicrobial activity against LPS-deffective Escherichia coli OC2530 assessed as cell aggregation at 0.5 times MIC by light microscopy relative to untreated control; type: functional, organism-based; procedure, shortened: as §4
[17] = tested on: Enterococcus faecalis; test: Antimicrobial activity against Enterococcus faecalis ATCC 29212 by broth microdilution method; type: functional; procedure, shortened: as §2
[18] = tested on: Staphylococcus aureus; test: Antimicrobial activity against methicillin-resistant Staphylococcus aureus OC3726 by broth microdilution method in presence of polymyxin B nonapeptide; type: functional
Procedure, shortened: (§5)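 CLSI broth microdilution MIC run in the presence of polymyxin B nonapeptide (PMBN) at 2 μg/ml as a permeabilizer.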

[19] = tested on: Enterococcus faecium; test: Antimicrobial activity against Enterococcus faecium OC3312 by broth microdilution method; type: functional; procedure, shortened: as §2
[20] = tested on: Enterococcus faecium; test: Antimicrobial activity against Enterococcus faecium OC3312 by broth microdilution method in presence of polymyxin B nonapeptide; type: functional; procedure, shortened: as §2
[21] = tested on: Escherichia coli; test: Antimicrobial activity against LPS-deffective Escherichia coli OC2530 assessed as growth inhibition at MIC by light microscopy; type: functional, organism-based
[22] = tested on: Escherichia coli; test: Inhibition of LPS-deficient Escherichia coli OC2530 MurF harboring pASK plasmid assessed as UDP-MurNAc-tripeptide substrate level at 2 times MIC by HPLC (reference value: 63 +/- 4 mAU); procedure, shortened: as §1
[23] = tested on: Escherichia coli; test: Inhibition of LPS-deficient Escherichia coli OC2530 MurF harboring pMurF plasmid assessed as UDP-MurNAc-pentapeptide product level at 2 times MIC by HPLC (reference value: 2674 +/- 696 mAU); procedure, shortened: as §1
[24] = tested on: Escherichia coli; test: Antimicrobial activity against LPS-deffective Escherichia coli OC2530 assessed as cell aggregation at 0.5 times MIC by TEM relative to untreated control; type: functional, organism-based
Procedure, shortened: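 At 5 h, cells were fixed in 1% glutaraldehyde (final) for 1 h at room temperature, pelleted, and resuspended in PBS. They were negatively stained with 1% ammonium molybdate and imaged by TEM at ×15,000.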

[25] = tested on: Escherichia coli; test: Antimicrobial activity against LPS-deffective Escherichia coli OC2530 assessed as cell lysis at 2 times MIC by light microscopy; type: functional, organism-based; procedure, shortened: as §4
[26] = tested on: Escherichia coli; test: Antimicrobial activity against Escherichia coli OC2605 by broth microdilution method; type: functional
Procedure, shortened: (§6)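 CLSI broth microdilution MIC; strains from the sponsor's in-house collection.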

[27] = tested on: Staphylococcus aureus; test: Antimicrobial activity against methicillin-resistant Staphylococcus aureus OC3726 by broth microdilution method; type: functional; procedure, shortened: as §6
[28] = tested on: Escherichia coli; test: Antimicrobial activity against Escherichia coli ATCC 25922 by broth microdilution method; type: functional; procedure, shortened: as §2
[29] = tested on: Escherichia coli; test: Inhibition of LPS-deficient Escherichia coli OC2530 MurF assessed as UDP-MurNAc-pentapeptide product level at 2 times MIC by HPLC (reference value: 1 mAU)
[30] = tested on: Escherichia coli; test: Antimicrobial activity against LPS-deffective Escherichia coli OC2530 assessed as cell lysis at 4 times MIC by light microscopy; type: functional, organism-based; procedure, shortened: as §4
[31] = tested on: Escherichia coli; test: Inhibition of LPS-deficient Escherichia coli OC2530 MurF assessed as UDP-MurNAc-tripeptide substrate level at 2 times MIC by HPLC (reference value: 1 mAU)
[32] = tested on: Escherichia coli; test: Antimicrobial activity against Escherichia coli ATCC 25922 by broth microdilution method in presence of polymyxin B nonapeptide; type: functional; procedure, shortened: as §2
[33] = tested on: Staphylococcus aureus; test: Antimicrobial activity against Staphylococcus aureus ATCC 29213 by broth microdilution method in presence of polymyxin B nonapeptide; type: functional; procedure, shortened: as §2
[34] = tested on: Escherichia coli; test: Antimicrobial activity against LPS-deffective Escherichia coli OC2530 at =< MIC after 3 hrs relative to untreated control; type: functional, organism-based
[35] = tested on: Escherichia coli; test: Bactericidal activity against LPS-deffective Escherichia coli OC2530 assessed as log reduction in bacterial count at =>2 times MIC after 3 hrs relative to control; type: functional
[36] = tested on: Staphylococcus aureus; test: Antimicrobial activity against methicillin-resistant Staphylococcus aureus OC2878 by broth microdilution method; type: functional; procedure, shortened: as §6
[37] = tested on: Escherichia coli; test: Bactericidal activity against LPS-deffective Escherichia coli OC2530 assessed as log reduction in bacterial count at 2 times MIC after 3 hrs relative to control; type: functional
[38] = tested on: Escherichia coli; test: Inhibition of LPS-deficient Escherichia coli OC2530 MurF harboring pMurF plasmid assessed as UDP-MurNAc-tripeptide substrate level at 2 times MIC by HPLC (reference value: 220 +/- 65 mAU); procedure, shortened: as §1
[39] = tested on: Escherichia coli; test: Antimicrobial activity against LPS-deffective Escherichia coli OC2530 assessed as log reduction in bacterial count at 4 times MIC after 30 mins relative to control; type: functional
[40] = tested on: Escherichia coli; test: Antimicrobial activity against LPS-deffective Escherichia coli OC2530 by broth microdilution method in presence of polymyxin B nonapeptide; type: functional; procedure, shortened: as §2
[41] = tested on: Staphylococcus aureus; test: Antimicrobial activity against methicillin-resistant Staphylococcus aureus OC2878 by broth microdilution method in presence of polymyxin B nonapeptide; type: functional; procedure, shortened: as §5
[42] = tested on: Escherichia coli; test: Antimicrobial activity against LPS-deffective Escherichia coli OC2530 at 0.5 times MIC after 4 hrs by light microscopy relative to control; type: functional, organism-based; procedure, shortened: as §4
[43] = tested on: Escherichia coli; test: Antimicrobial activity against LPS-deffective Escherichia coli OC2530 at MIC after 30 mins relative to control; type: functional, organism-based
[44] = tested on: Staphylococcus aureus; test: Antimicrobial activity against Staphylococcus aureus ATCC 29213 by broth microdilution method; type: functional; procedure, shortened: as §2
[45] = Inhibition of Escherichia coli MurF
[46] = tested on: Escherichia coli; test: Inhibition of LPS-deficient Escherichia coli OC2530 MurF assessed as UDP-MurNAc-pentapeptide product level at 4 times MIC by HPLC (reference value: 1 mAU)
[47] = tested on: Escherichia coli; test: Antimicrobial activity against LPS-deffective Escherichia coli OC2530 harboring pMurF plasmid by broth microdilution method in presence of chloramphenicol; type: functional; procedure, shortened: as §3
[48] = tested on: Staphylococcus aureus; test: Antimicrobial activity against Staphylococcus aureus OC4172 by broth microdilution method; type: functional; procedure, shortened: as §2
[49] = tested on: Escherichia coli; test: Antimicrobial activity against LPS-deffective Escherichia coli OC2530 at MIC after 3 hrs relative to untreated control; type: functional
[50] = tested on: Escherichia coli; test: Inhibition of LPS-deficient Escherichia coli OC2530 MurF assessed as UDP-MurNAc-pentapeptide product level at 0.5 times MIC by HPLC (reference value: 1 mAU)

COc1ccc2nc(OC)c([C@@H](c3ccccc3)[C@](O)(CCN(C)C)c3ccccc3)cc2c1
Activity (fold of control) [1]: 63
Activity [2]: 213 mAU
MIC [3]: > 32 µg/mL
Activity (fold of control) [4]: 27
MIC [5]: 4 µg/mL
MIC [6]: 16 µg/mL
Activity [7]: Active
MIC [8]: > 32 µg/mL
Activity (fold of control) [9]: 1.48
MIC [10]: 8 µg/mL
FC [11]: 1
Activity (fold of control) [12]: 6
Activity [13]: inactive
MIC [14]: 8 µg/mL (≈ 17.5 µM)
MIC [15]: > 32 µg/mL
Activity [16]: Active
MIC [17]: > 32 µg/mL
MIC [18]: > 32 µg/mL
MIC [19]: > 32 µg/mL
MIC [20]: > 32 µg/mL
Activity [21]: Active
Activity [22]: 1200 mAU
Activity [23]: 351 mAU
Activity [24]: Active
Activity [25]: Active
MIC [26]: > 32 µg/mL
MIC [27]: > 32 µg/mL
MIC [28]: > 32 µg/mL
Activity (fold of control) [29]: 0.33
Activity [30]: Active
Activity (fold of control) [31]: 89
MIC [32]: 8 µg/mL
MIC [33]: > 32 µg/mL
Activity [34]: inactive
FC [35]: 5
MIC [36]: > 32 µg/mL
FC [37]: 5
Activity [38]: 933 mAU
FC [39]: 2
MIC [40]: 2 µg/mL
MIC [41]: > 32 µg/mL
Activity [42]: Active
Activity [43]: Active
MIC [44]: > 32 µg/mL
IC50 [45]: 24 µM
Activity (fold of control) [46]: 0.15
MIC [47]: 16 µg/mL
MIC [48]: > 32 µg/mL
fold change (FC) [49]: 0.3
Activity (fold of control) [50]: 1.62
